Most compounds without a hit are left out; they make up all but 2% or so of the library.
Bfl-1 A1 inh = inhibitors of the anti-apoptotic protein A1, read as caspase activation; MEF A1-2A-BIM cells, Caspase-Glo 3/7 luminescence, 3 h; percent of clofoctol response, vehicle zero; caspase activation, % (no concentration beside the values); 330,000 tested, 0.066% active; AID 2462;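 active = over half of replicate activation scores above 10%, or exactly half above 10 with the replicate mean above 10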
XBP1 UPR activ = adaptive UPR (XBP1) activation; AID 463104; activation, % at 20 µM; CHO-XBP1 luciferase reporter, IRE1-XBP1 UPR activation, luminescence; percent of tunicamycin response, DMSO as zero; 330,000 tested, 0.33% active;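 active = versus positive control, 20 µM dose yields 30% or more activation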;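 also: 100% = tunicamycin at 10 µg/mL and 0% = DMSO only wells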
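Material: IRE1-XBP1 luciferase reporter CHO line / Quantity: one thousand reporter cells per well / Buffer or medium: F12 with 10% serum / Compound: 20 µM single concentration, DMSO 1% / Times: 6 h treatment, 37 °C / Detection: Steady-Glo luciferase glow luminescence, 10 min after reagent addition / Benchmarks: tunicamycin high, DMSO low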
MC4R antag cAMP = antagonists of human melanocortin 4 receptor (MC4R) | P32245 | MC4R-expressing cells, MTII-stimulated cAMP, LANCE TR-FRET | inhibition, % at 6.5 µM | 360,000 tested, 0.48% active | AID 540295;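 active = inhibition above its plate's cutoff, the mean of tested wells on that plate plus 3 SD, cut at about 29% in these data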;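 also: 0% = Melanotan II alone and 100% = Melanotan II plus saturating MCL0020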
Target sequence (P32245 whole entry, looked up): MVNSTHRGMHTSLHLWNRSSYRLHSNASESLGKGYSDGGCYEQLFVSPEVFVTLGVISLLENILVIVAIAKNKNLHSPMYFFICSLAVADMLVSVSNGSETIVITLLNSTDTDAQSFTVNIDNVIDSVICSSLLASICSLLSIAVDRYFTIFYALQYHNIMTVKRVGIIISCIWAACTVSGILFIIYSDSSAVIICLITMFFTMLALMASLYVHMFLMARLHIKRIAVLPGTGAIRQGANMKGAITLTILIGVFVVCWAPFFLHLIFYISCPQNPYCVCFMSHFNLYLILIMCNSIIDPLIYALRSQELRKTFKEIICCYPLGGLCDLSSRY
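Test system: U2OS cells stably expressing human melanocortin 4 receptor (MC4R); also added: Melanotan II challenge; compound: 6.5 µM single dose; timing: 30-min compound preincubation, 1-h Melanotan II challenge, 1-h detection, room temperature; signal: Eu-cAMP/anti-cAMP TR-FRET, emission 671 nm; repeats: one well per compound, no replicates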
CHOP UPR activ = apoptotic UPR (CHOP) activation; 330,000 tested, 0.34% active; activation, % at 10 µM; CHO-CHOP luciferase reporter, luminescence; percent of tunicamycin response over DMSO baseline;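 active = at 10 µM dose, activation of 40% or more, normalized to positive control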;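 also: 100% = tunicamycin at 10 µg/mL and 0% = DMSO alone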
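System: CHO-CHOP luciferase reporter cell line; amount: 500 cells/well; buffer or medium: F12 medium containing 10% fetal bovine serum; incubation: 6 h compound exposure at 37 °C after overnight seeding; measured by: luciferase luminescence after 10 min with Steady-Glo reagent; evaluation: % reporter activation, DMSO baseline versus tunicamycin full activation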
MC4R ag barr = agonists of human melanocortin 4 receptor (MC4R) beta-arrestin; P32245; U2OS MC4R beta-arrestin complementation, luminescence; percent of melanotan II response, DMSO zero; activation, % at 8.9 µM; 360,000 tested, 0.98% active;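 active = activation above a per-plate cutoff, the mean activation of sample wells on that plate plus 3 SD, cut at about 8% in these data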
MC4R barr conf = human MC4R beta-arrestin agonism confirmation | shares compounds with MC4R ag barr | activation, % at 8.9 µM | U2OS MC4R beta-arrestin recruitment, luminescence; scaled DMSO 0%, Melanotan II 100% | 2,400 tested, 31% active;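 active = mean activation across replicates above the hit cutoff set in the earlier primary screen, cut at about 8% in these data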
MOR-DOR barr ag = counter-screen for MC4R agonists: agonists of mu-delta opioid heterodimer; U2OS PathHunter beta-arrestin, beta-gal luminescence; percent of deltorphin B response, DMSO zero; 2,400 tested, 5.8% active; activation, % at 9.2 µM; shares compounds with MC4R ag barr;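 active = mean activation across replicates exceeds the hit threshold derived in the earlier primary screen, cut at about 18% in these data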;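 also: 100% = deltorphin B at 0.9 µM final and 0% = DMSO alone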
* = called active by the depositor; ? = inconclusive; . = no result shown.

SMILES | Bfl-1 A1 inh | XBP1 UPR activ | MC4R antag cAMP | CHOP UPR activ | MC4R ag barr | MC4R barr conf | MOR-DOR barr ag
COCCN=C1N[C@@H](c2cccc(C(F)(F)F)c2)C(C(=O)OC)=C(C)N1Cc1ccccc1 | 0 | -2 | -4 | 0 | -1 | . | .
COc1cccc2cc(C(=O)c3ccc([N+](=O)[O-])cc3)oc12 | -8 | 1 | 5 | 4 | 20* | 0 | 6
CCN(CC)S(=O)(=O)c1ccc(O)c(C(=O)OCC(=O)N2CCCc3ccccc32)c1 | . | . | 6 | . | -1 | . | .
COc1ccc(NC(=O)CN(C)C(=O)/C=C/c2ccc(S(=O)(=O)N3CCCCCC3)cc2)cc1 | ? | -6 | 0 | 0 | 30* | 11* | 2
NC1=NC(=O)/C(=C/c2cn(Cc3ccccc3)c3ccccc23)S1 | 1 | 16 | 5 | 0 | 11* | 2 | 4
O=C(CCSc1nnc2ccc3ccccc3n12)Nc1ccc(F)cc1 | 1 | 0 | 8 | 2 | 39* | 4 | 8
Cc1oc2c(c(=O)c1C)C(=O)CC(c1ccccc1)C2 (centres undefined) | 0 | 3 | 1 | -1 | -2 | . | .
CCc1cccc(NC(=O)Cn2c(=O)c3cccn3c3ccccc32)c1 | -1 | 0 | -3 | 1 | 11* | 5 | 8
COc1ccc(C(=O)Nc2cccc(-c3cc4ccccc4oc3=O)c2)cc1[N+](=O)[O-] | 0 | . | -1 | . | 13* | 0 | 3
C=CCNC(=S)NNc1nc2c(c(=O)[nH]1)C1(CCCCC1)Cc1ccccc1-2 | -1 | 3 | 6 | 1 | 15* | -3 | 6
CCC(=O)Oc1ccc(NC(=O)c2ccc(S(=O)(=O)N3CCCC3)cc2)cc1 | . | . | 8 | . | 1 | . | .
O=c1[nH]cc(CCCc2ccccc2)c(=O)[nH]1 | . | . | -6 | . | -2 | . | .
CCOC(=O)Cc1ccc(Nc2nc(NCCOC)nc3ccsc23)cc1 | . | . | 10 | . | 2 | . | .
Cc1cc2oc3ccc(NCCCn4ccnc4)cc3c(=O)c2cc1C | -4 | 6 | -6 | 2 | 11* | 1 | 12
COc1ccc(NC(=O)Nc2cccc(Cl)c2Cl)c(OC)n1 | 1 | 10 | 4 | 2 | 23* | 5 | 6
O=C1N=c2ccccc2=C1c1c(O)n(-c2cccc(F)c2)[nH]c1=O | 0 | . | 0 | . | -2 | . | .
O=C(Nc1ccccc1)Nc1nnc(-c2cccs2)s1 | -2 | 2 | 10 | 7 | -1 | . | .
COc1ccc(OC)c(CN2CCN(C(=O)c3cccc(S(=O)(=O)N(C)c4ccccc4)c3)CC2)c1 | . | . | 6 | . | 2 | . | .
COc1ccc(/C=C/C(=O)Nc2ccccc2)cc1OC | -5 | 2 | 5 | 4 | 2 | . | .
COc1ccc(C[C@H]2CN3C(=NC[C@H]3Cc3ccccc3)N2CCNC(=O)c2ccc(C)c(Br)c2)cc1 | 3 | 23 | 9 | 1 | 16* | 22* | 27*
O=C(O)CCCN1C(=O)/C(=C/c2cn(-c3ccccc3)nc2-c2cccs2)SC1=S | . | . | 19 | . | 9.9* | 6 | 1
O=C1C=C(C#Cc2ccccc2)C[C@@H](c2ccc(F)cc2)C1 | . | . | 12 | . | -1 | . | .
O=C(Nc1ccc(F)c(Cl)c1)C1Cc2c(-c3ccccc3Oc3ccccc3)ccnc2O1 (centres undefined) | . | . | 7 | . | 1 | . | .
COc1ccc(NC(=O)[C@@H]2O[C@H](CO)[C@H](O)[C@H](O)[C@H]2O)cc1F | . | . | -2 | . | 0 | . | .
COc1ccc(/C=C/C(=O)NCc2c(C)nn(C)c2C)cc1COc1ccc(Br)cc1 | 0 | -4 | -4 | 0 | 12* | 1 | 3
SMILES | Bfl-1 A1 inh | XBP1 UPR activ | MC4R antag cAMP | CHOP UPR activ | MC4R ag barr | MC4R barr conf | MOR-DOR barr ag
CCC1S/C(=N/N=C/c2cccs2)NC1=O (centres undefined) | 0 | 0 | -1 | 0 | -1 | . | .
COc1ccc2cc3cc(C(=O)NCc4cccs4)oc3nc2c1 | 0 | 3 | -5 | 3 | 11* | 7 | 9
COc1ccc(S(=O)(=O)N(C)C[C@@H]2OCc3cnnn3CCCC(=O)N([C@@H](C)CO)C[C@@H]2C)cc1 | . | . | -3 | . | 2 | . | .
CC1(Oc2ccc(-n3ccnc3)cc2)CCN(Cc2cccn2-c2nccs2)C1 (centres undefined) | . | . | 12 | . | 1 | . | .
Cc1nc2c(sc(=S)n2Cc2ccco2)c(=O)n1CC(=O)Nc1ccc(F)cc1 | 2 | -5 | 13 | 4 | 15* | 1 | 6
COc1cccc(-c2cnc3c(NC(C)=O)cc(-c4ccc(S(C)(=O)=O)cc4)cn23)c1 | . | . | 11 | . | 11* | 14* | 2
CCOC(=O)C[C@@H](C#N)NC(=O)[C@@H]1CCCN1C(=O)[C@@H](NC(=O)c1ccc(N)c(Cl)c1)C(C)(C)C | . | . | 17 | . | 0 | . | .
O=C1N/C(=N\N=C\c2cccs2)SC1Cc1cccc(Cl)c1 (centres undefined) | 0 | 1 | -2 | 0 | 12* | 1 | 9
Cc1ccc(C(O)c2ncc(-c3ccc4ccccc4c3)[nH]2)cc1 (centres undefined) | . | . | 11 | . | 0 | . | .
COc1ccc(-c2cc(C(=O)O)c3c(C)nn(-c4ccccn4)c3n2)cc1 | 0 | -3 | . | 5 | . | . | .
Cc1cc(C(O)c2ncc(-c3ccc(Oc4ccccc4)cc3)[nH]2)ccc1F (centres undefined) | . | . | 2 | . | 12* | 4 | 6
Cc1ccc2cc(C)c(SCC(=O)Nc3cc(C)on3)nc2c1 | 0 | 2 | 18 | -1 | 20* | 6 | 3
O=C(CCNC(=O)N1CC(=O)Nc2ccccc21)NCc1ccc(Cl)cc1 | . | . | 4 | . | -1 | . | .
O=C(Nc1ccc(-n2nncc2-c2ccco2)cc1)c1cccc(F)c1 | 0 | 1 | -3 | -1 | -2 | . | .
CCC(C)NC(=O)c1c(N)n(/N=C/c2cccnc2)c2nc3ccccc3nc12 (centres undefined) | 0 | 17 | 10 | 7 | 13* | 28* | 6
CN1CCCC(C)(C(=O)Nc2ccc(-n3cccc3)cc2)C1 (centres undefined) | . | . | -9 | . | 0 | . | .
CCOC(=O)CNC(=O)CSc1nc(-c2ccc(OC)cc2)ns1 | 0 | 1 | 7 | 2 | 1 | . | .

Source: PubChem
